HTRA1 inhibitor = HTRA1 (human) protease inhibition. Q92743. recombinant HTRA1, FP-rhodamine activity-based probe, fluorescence polarization. inhibition, % at 5.96 µM. hit rate 0.5% among 340,000; in the data active = inhibition above about 36%;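 note: 0% = enzyme with DMSO and 100% = wells lacking enzyme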
Target sequence (Q92743 whole entry, looked up): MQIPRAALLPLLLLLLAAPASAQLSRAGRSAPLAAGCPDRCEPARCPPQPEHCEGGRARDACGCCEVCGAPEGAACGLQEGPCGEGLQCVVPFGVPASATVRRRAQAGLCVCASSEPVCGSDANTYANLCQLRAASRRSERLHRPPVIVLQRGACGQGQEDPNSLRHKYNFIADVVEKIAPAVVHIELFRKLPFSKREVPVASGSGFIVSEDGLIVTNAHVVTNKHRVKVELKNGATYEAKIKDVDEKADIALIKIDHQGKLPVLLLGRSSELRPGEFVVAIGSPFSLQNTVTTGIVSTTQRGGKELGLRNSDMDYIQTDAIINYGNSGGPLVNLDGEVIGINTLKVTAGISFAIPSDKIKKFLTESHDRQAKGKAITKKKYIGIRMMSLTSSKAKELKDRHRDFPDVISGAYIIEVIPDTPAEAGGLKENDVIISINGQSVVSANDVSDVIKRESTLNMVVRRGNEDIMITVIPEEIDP
SIAE inh = inhibitors of human sialic acid acetylesterase SIAE | inhibition, % at 9.66 µM | AID 1053197 | SIAE FP-Rh probe binding, fluorescence polarization | hit rate 0.69% among 370,000;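 active = inhibition above a cutoff: mean of compounds within the control limits plus 3 SD of those, cut at about 17% in these data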;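 note: 0% = plate median of compound wells and 100% = probe without SIAE protein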
rCAG binder = binds r(CAG) RNA repeats; inhibition, % at 3 µM; AID 651821; r(CAG) RNA repeat, TO-PRO-1 dye displacement fluorescence; hit rate 1.3% among 370,000;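 active = inhibition above the plate cutoff, the mean of all test compounds on that plate plus 3 SD, cut at about 35% in these data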;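 note: 0% = DMSO alone and 100% = 100 µM mitoxantrone as full dye displacement; higher means more dye released from RNA so lower well fluorescence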
TCR CD3 inh = blocks the human TCR-CD3 interaction. hit rate 0.37% among 360,000. inhibition, % at 9.4 µM. AID 651800. TAMRA-labeled TCR probe fluorescence, biochemical; in the data active = inhibition above about 19%;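 note: recombinant mutant TCR 2C K166C tagged with TAMRA read by polarization; 0% = receptor in buffer alone and 100% = receptor with positive control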
ABHD4 inh = ABHD4 (mouse) inhibition, primary FP screen. purified mABHD4, FP-Rh probe fluorescence polarization. hit rate 0.54% among 370,000. Q8VD66. inhibition, % at 8.92 µM;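 active = inhibition exceeding the mean over every tested compound plus 3 SD, cut at about 30% in these data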;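 note: 0% = plate median of compound wells and 100% = S159A mutant with DMSO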
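Test system: mABHD4 protein | Buffer or medium: HEPES pH 7.0 buffer, 150 mM NaCl, 0.01% Pluronic F-127 | Probe or stimulus: FP-Rh fluorescent activity-based probe, added after compound pre-incubation | Timing: Pre-incubation 45 min, probe exposure 60 min, at 25 °C | Technique: Fluorescence polarization, excitation 525 nm, emission 598 nm, BODIPY TMR filters | Repeats: Single well per compound (singlicate)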
rCAG binder conf = r(CAG) RNA repeat binding, confirmation. shares compounds with rCAG binder. TO-PRO-1 dye displacement fluorescence. inhibition, % at 3 µM. hit rate 70% among 4,300;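 active = inhibition above a per-plate cutoff, the mean inhibition of sample wells plus 3 SD, cut at about 35% in these data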;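 note: loss of TO-PRO-1 fluorescence as compound displaces dye from 1x1 AA loop RNA; 0% = DMSO only wells and 100% = 100 µM mitoxantrone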
DNA CAG counter = counter-screen for rCAG RNA binders: DNA CAG dye complex inhibitors. shares compounds with rCAG binder. hit rate 94% among 4,300. d(CAG) DNA oligo TO-PRO-1 dye displacement, fluorescence. inhibition, % at 3 µM;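 active = inhibition above its plate's cutoff, the mean test-well inhibition plus 3 SD, cut at about 4.8% in these data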;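 note: 0% = DNA dye mix with DMSO and 100% = 100 µM mitoxantrone; hits displace the dye from DNA and so lower well fluorescence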
* hit, by the source's call; · = no result given. Shown are actives, neighbours in structure and some others; about 2.5% of the full set was active somewhere.

SMILES	HTRA1 inhibitor	SIAE inh	rCAG binder	TCR CD3 inh	ABHD4 inh	rCAG binder conf	DNA CAG counter
CC1CN(S(=O)(=O)c2ccc(C(=O)Nc3ccc(S(=O)(=O)Nc4nccs4)cc3)cc2)CC(C)O1 (centres undefined)	0	-19	57*	7	-1	65*	19*
Oc1c(C(Nc2cccc(C(F)(F)F)c2)c2cccnc2)ccc2cccnc12 (centres undefined)	22	4	3	9	-1	·	·
CCn1c2ccccc2c2cc(NC(=O)COC(=O)c3cc(S(N)(=O)=O)c(Cl)cc3Cl)ccc21	4	-3	36*	9	-9	32	17*
COc1cc2c(cc1OC)-c1cc(NC3CCCCCC3)nc(=O)n1CC2	-4	-1	-1	7	-13	·	·
CC1(C(=O)NS(=O)(=O)c2ccc(Cl)s2)CCN1C(=O)C1(c2ccccc2)CCCC1 (centres undefined)	·	1	49*	-4	1	51*	16*
COc1cc(C(=O)NCCc2ncccc2C)ccc1OC1CCN(C(C)=O)CC1	3	0	-6	-7	0	·	·
Cc1ccc2[nH]c(C(=O)O)c(NC(=O)CN3CCN(c4cccc(C)c4C)CC3)c2c1	1	8	65*	1	21	69*	28*
COc1cccc(OCC(Cn2cnc3ccccc32)OC(C)=O)c1 (centres undefined)	1	-4	-9	-1	4	·	·
CCc1ccc(NC(=O)C(C)OC(=O)c2cc(=O)[nH]c3ccc(S(=O)(=O)Nc4ccc(F)cc4)cc23)cc1 (centres undefined)	-8	-50	9	1	-11	·	·
C/C(CC(=O)N1CCN(C=O)CC1)=N\NC(=O)c1ccc([N+](=O)[O-])cc1	5	10	2	5	5	·	·
CCOC(=O)N1CCC2(CC1)C(C#N)=C(N)Oc1c2c(C)nn1-c1cccc(Cl)c1	-3	5	36*	5	18	31	16*
CC(C)(C)C1CCc2c(sc3nc(SCC(=O)O)nc(N)c23)C1 (centres undefined)	-6	-3	36*	-1	-1	42*	10*
Cc1ccc(NC(=S)NNC(=O)c2ccc(N3CCOCC3)c([N+](=O)[O-])c2)cc1C	6	2	58*	-3	9	61*	26*
Cc1ccc(S(=O)(=O)N2CC(C(=O)O)=CC[C@H]2c2ccc(Cl)cc2)cc1	-6	0	37*	-1	-11	16	4
S=c1[nH]nc(-c2n[nH]c3c2CCC3)n1N=Cc1ccco1	·	14	4	·	10	·	·
COc1cc(/C=C2/C(=O)NN(c3ccc(Cl)cc3)C2=O)cc(Br)c1O	-2	9	46*	-1	24	25	8.9*
Cc1noc(NS(=O)(=O)c2ccc(NC(=O)c3cc(=O)c4ccccc4o3)cc2)c1C	-5	-4	37*	4	0	13	2
O=c1[nH]c2cccc(Cl)c2n(CCNc2ncc(C(F)(F)F)cc2Cl)c1=O	-18	1	9	8	-14	·	·
O=C(O)c1cc(S(=O)(=O)N2CCN(C(c3ccccc3)c3ccccc3)CC2)ccc1Cl	-18	-6	55*	4	1	49*	17*
O=C(O)CCC(=O)NNC(=O)c1ccc(-c2ccccc2)cc1	-4	6	-1	2	7	·	·
CC(C)(C)c1ccc(CC(=O)N2CCC2(C)C(=O)NS(=O)(=O)c2ccc(F)cc2F)cc1 (centres undefined)	·	-1	41*	-7	0	30	6.1*
Cc1[nH]c2ccccc2c1/C=N/NC(N)=S	-1	7	0	-6	6	·	·
CN1CCN(C(=O)c2cccc(-c3cc(O)c4ncccc4c3)c2)CC1	25	5	-6	0	8	·	·
O=C(COC(=O)c1ccc(NS(=O)(=O)c2cccs2)cc1)NCc1ccco1	-10	·	·	·	·	·	·
CCOC(=O)C1Nc2ccc(C(=O)O)cc2C2C=CCC12 (centres undefined)	25	-3	61*	8	25	23	5.4*
SMILES	HTRA1 inhibitor	SIAE inh	rCAG binder	TCR CD3 inh	ABHD4 inh	rCAG binder conf	DNA CAG counter
CCOc1nc(C)ccc1-c1noc(-c2ccccc2OC)n1	-14	-4	0	-1	-21	·	·
COc1ccccc1NS(=O)(=O)c1cc(NC(=O)C(C)C)ccc1N1CCCCC1	-24	-2	6	5	-24	·	·
CCc1nnc(NS(=O)(=O)c2ccc(NC(=O)c3ccc(Br)cc3)cc2)s1	-12	-8	60*	7	-15	53*	13*
CCC(=O)NC(NC(=S)Nc1ccc(S(N)(=O)=O)cc1)C(Cl)(Cl)Cl (centres undefined)	5	6	53*	2	4	4	1
Cc1ccc(CN2C(=O)C(CC(C)C)Nc3ncnc(N4CCN(c5ccccn5)CC4)c32)cc1 (centres undefined)	-37	4	-4	6	-15	·	·
O=C(Nc1nc2ccc(SC(F)F)cc2s1)c1ccc(NS(=O)(=O)c2ccc(F)c(F)c2)cc1	-153	-140	62*	1	-144	84*	66*
CCOC(=O)N1CCN(C(=O)C(CC)c2ccccc2)CC1 (centres undefined)	1	9	39*	4	3	6	1
O=C1C(=Cc2cn(-c3ccccc3)nc2-c2ccc(OCc3ccccc3F)cc2)SC(=S)N1CCS(=O)(=O)O	·	-78	72*	13	-94	65*	45*
CCOc1ccc(N(Cc2ccccc2F)C2=NC3CS(=O)(=O)CC3S2)cc1 (centres undefined)	1	3	0	0	3	·	·
Cn1c(C(=O)Nc2ccc3c(c2)OCCO3)cc2sccc21	-4	8	2	6	1	·	·
COc1ccc(NS(=O)(=O)c2cccc(C(=O)N3CCN(C(=O)c4ccco4)CC3)c2)cc1	-2	-5	1	-2	0	·	·
CC1=CCC(C(=O)O)C(C(=O)Nc2ccc(-c3nc4ccc(C)cc4s3)cc2)C1 (centres undefined)	-34	-24	67*	-7	-7	73*	36*
Cc1ccc(S(=O)(=O)Nc2ccccc2C(=O)Nc2nc(-c3ccc(F)cc3)cs2)cc1	-91	-26	89*	6	-70	93*	81*
O=C(O)c1ccccc1NS(=O)(=O)c1ccc(NN=Cc2ccc(F)cc2)c([N+](=O)[O-])c1	-19	·	·	·	·	·	·
O=C(CS(=O)CC(=O)Nc1ccccc1-c1ccccc1)Nc1ccc(F)cc1 (centres undefined)	4	-3	-4	1	-10	·	·
COc1ccc(-c2cc(C(=O)NCc3ccco3)c3ccccc3n2)cc1	-17	-5	3	-1	-11	·	·

Screening data from PubChem BioAssay.
